{"data": "Results of several laboratories", "note": "Compare with care: the assays were run in different laboratories."}
{"Compound": "COc1ccc(/C=N/NC(=O)c2ccc(Nc3cc(C)nc4c(O)cccc34)cc2)cc1O", "cell line": "SMMC-7721", "assay": "cell growth or viability, MTT", "setting": "20 µM", "measurement": "inhibition", "value": "30.3%"}
{"Compound": "C=C(F)C(=O)N1CCN(c2nc(OC[C@@H]3CCCN3C)nc3c2CCN(c2cccc4cccc(Cl)c24)C3)C[C@@H]1CC#N", "cell line": "NCI-H1437", "assay": "cell growth or viability, resazurin", "setting": "72 h", "measurement": "GI50", "value": "3.68 µM"}
{"Compound": "CC(=O)Oc1ccc(/C=N/NC(=O)c2ccc(Nc3cc(C)nc4c(O)cccc34)cc2)cc1", "cell line": "SMMC-7721", "assay": "cell growth or viability, MTT", "setting": "20 µM", "measurement": "inhibition", "value": "14.1%"}
{"Compound": "COC(=O)c1ccc2c(c1)NC(=O)/C2=C(\\Nc1ccc(N(C)C(=O)CN2CCN(C)CC2)cc1)c1ccccc1", "cell line": "L929", "assay": "cell growth or viability, MTT", "setting": "10 µM, 24 h", "measurement": "inhibition", "value": "< 50%"}
{"Compound": "c1ccc2c(-c3nc4ccccc4[nH]3)c3ccccc3cc2c1", "cell line": "human Rhabdomyosarcoma cell", "assay": "cell growth or viability, MTT", "setting": "48 h", "measurement": "IC50", "value": "7.66 µM"}
{"Compound": "Cc1cc(Nc2ccc(C(=O)N/N=C/c3ccnc(Cl)c3)cc2)c2cccc(O)c2n1", "cell line": "SMMC-7721", "assay": "cell growth or viability, MTT", "setting": "20 µM", "measurement": "inhibition", "value": "19.8%"}
{"Compound": "Oc1ccc(Br)cc1-c1nc2ccccc2[nH]1", "cell line": "human Rhabdomyosarcoma cell", "assay": "cell growth or viability, MTT", "setting": "48 h", "measurement": "IC50", "value": "7.25 µM"}
{"Compound": "O=C(/C=C(O)/C=C/c1ccncc1)/C=C/c1c[nH]c2ccccc12", "cell line": "CHO-K1", "assay": "cell growth or viability, SRB", "setting": "72 h", "measurement": "IC50", "value": "66.3 µM"}
{"Compound": "C=CC(=O)N1CCC[C@@H](n2nc(-c3ccc(Oc4ccccc4)cc3)c3c(N)ncnc32)C1", "cell line": "BCWM1", "assay": "cell growth or viability", "setting": "48 h", "measurement": "GI50", "value": "0.57 µM"}
{"Compound": "Cc1cc(Nc2ccc(C(=O)N/N=C/c3ccncc3)cc2)c2cccc(O)c2n1", "cell line": "SMMC-7721", "assay": "cell growth or viability, MTT", "setting": "20 µM", "measurement": "inhibition", "value": "17.1%"}
{"Compound": "COc1cc(Nc2nccc(-c3cnn4nc(OC)ccc34)n2)cc(C(F)(F)F)c1", "cell line": "NCI-H1437", "assay": "cell growth or viability, ATP luminescence", "measurement": "IC50", "value": "0.75 µM"}
{"Compound": "CCn1cc(-c2cccc(C(F)(F)F)c2)c2sc(C(=N)NC3CCS(=O)(=O)CC3)cc2c1=O", "cell line": "HL-60", "assay": "cell growth or viability", "setting": "7 days", "measurement": "EC50", "value": "0.433 µM"}
{"Compound": "Clc1ccc(-c2nc3ccccc3[nH]2)cc1Cl", "cell line": "human Rhabdomyosarcoma cell", "assay": "cell growth or viability, MTT", "setting": "48 h", "measurement": "IC50", "value": "10.4 µM"}
{"Compound": "C=CC(=O)N1CCN(c2nc(=O)n(-c3c(C)ccnc3C(C)C)c3nc(-c4c(O)cccc4F)c(F)cc23)[C@@H](C)C1", "cell line": "NCI-H1437", "assay": "cell growth or viability, resazurin", "setting": "72 h", "measurement": "GI50", "value": "> 10 µM"}
{"Compound": "Cc1cccc(/C=N/NC(=O)c2ccc(Nc3cc(C)nc4c(O)cccc34)cc2)n1", "cell line": "SMMC-7721", "assay": "cell growth or viability, MTT", "setting": "20 µM", "measurement": "inhibition", "value": "19.9%"}
{"Compound": "FC(F)(F)[Se]CCOc1cccc(Oc2ccccc2)c1", "cell line": "Vero", "assay": "cell growth or viability", "setting": "72 h", "measurement": "CC50", "value": "> 20 µM"}
{"Compound": "Cc1ccc2nc(-c3c4ccccc4cc4ccccc34)[nH]c2c1", "cell line": "human Rhabdomyosarcoma cell", "assay": "cell growth or viability, MTT", "setting": "48 h", "measurement": "IC50", "value": "27 µM"}
{"Compound": "Cc1cc(Nc2ccc(C(=O)N/N=C/C3CCCCC3)cc2)c2cccc(O)c2n1", "cell line": "SMMC-7721", "assay": "cell growth or viability, MTT", "setting": "20 µM", "measurement": "inhibition", "value": "26.3%"}
{"Compound": "FC(F)(F)SCCOc1ccc(Oc2ccccc2)cc1", "cell line": "Vero", "assay": "cell growth or viability", "setting": "72 h", "measurement": "CC50", "value": "> 20 µM"}
{"Compound": "Cc1ccc(/C=N/NC(=O)c2ccc(Nc3cc(C)nc4c(O)cccc34)cc2)cc1", "cell line": "SMMC-7721", "assay": "cell growth or viability, MTT", "setting": "20 µM", "measurement": "inhibition", "value": "50.8%"}
{"Compound": "COc1ccc(-c2ccc(/C(C)=N/O)c(O)c2Cl)cc1Cl", "cell line": "NCI-H1299", "assay": "cell growth or viability, MTT", "setting": "30 µM, 48 h", "measurement": "viability", "value": "65%"}
{"Compound": "CCC[C@@H]1CNC(=O)C(=O)N1C[C@@H]1CCCN1C[C@H](Cc1ccc(O)cc1)N1C[C@@H](Cc2ccc(O)cc2)N(CC(CC)c2ccccc2)C(=O)C1=O (stereo partly drawn)", "cell line": "CHO-K1", "assay": "cell growth or viability, ATP luminescence", "setting": "100 µM", "measurement": "inhibition", "value": "0%"}
{"Compound": "Cc1cc(Nc2ncc(Cl)c(Nc3ccccc3S(=O)(=O)C(C)C)n2)c(OC(C)C)cc1C1CCNCC1", "cell line": "NCI-H3122", "assay": "cell growth or viability, MTT", "setting": "0.0032 µg/mL, 72 h", "measurement": "inhibition", "value": "10.3%"}
{"Compound": "C/C(=N\\O)c1ccc(-c2ccc(O)c(C)c2)c(Cl)c1O", "cell line": "NCI-H1299", "assay": "cell growth or viability, MTT", "setting": "30 µM, 48 h", "measurement": "viability", "value": "62%"}
{"Compound": "O=C1CCC(N2Cc3cc(CNC(=O)C(F)(F)c4ccc(Cl)cc4)ccc3C2=O)C(=O)N1 (stereo not drawn)", "cell line": "MHHCALL4", "assay": "cell growth or viability, ATP luminescence", "measurement": "EC50", "value": "0.00413 µM"}
{"Compound": "Cn1nnc2c(C(N)=O)ncn2c1=O", "cell line": "MKN-45", "assay": "cell growth or viability", "measurement": "EC50", "value": "491 µM"}
{"Compound": "COc1cc(/C=C/C(=O)/C=C(O)/C=C/c2ccc[nH]2)ccc1O", "cell line": "CHO-K1", "assay": "cell growth or viability, MTT", "setting": "72 h", "measurement": "IC50", "value": "24.1 µM"}
{"Compound": "Cc1ccc2nc(-c3ccc(Cl)c(Cl)c3)n(Cc3ccccc3)c2c1", "cell line": "human Rhabdomyosarcoma cell", "assay": "cell growth or viability, MTT", "measurement": "IC50", "value": "78.9 µM"}
{"Compound": "CC(=O)c1cccc(N=Nc2c(C(=O)O)cc(O)c(O)c2O)c1", "cell line": "RAW264.7", "assay": "IL-6 release, inhibitor, ELISA", "setting": "10 µM, LPS-stimulated", "measurement": "inhibition", "value": "43%"}
{"Compound": "COc1ccc(-c2nc3ccc(C)cc3[nH]2)cc1OC", "cell line": "human Rhabdomyosarcoma cell", "assay": "cell growth or viability, MTT", "setting": "48 h", "measurement": "IC50", "value": "> 100 µM"}
{"Compound": "COc1cc(/C=C/c2cc(/C=C/c3ccncc3)[nH]n2)ccc1O", "cell line": "CHO-K1", "assay": "cell growth or viability, MTT", "setting": "72 h", "measurement": "IC50", "value": "32.2 µM"}
{"Compound": "COc1ccc(-c2nc3ccc(C)cc3[nH]2)cc1O", "cell line": "human Rhabdomyosarcoma cell", "assay": "cell growth or viability, MTT", "setting": "48 h", "measurement": "IC50", "value": "48.7 µM"}
{"Compound": "COc1cc(/C=C/C(=O)/C=C(O)/C=C/c2cccnc2)ccc1O", "cell line": "CHO-K1", "assay": "cell growth or viability, MTT", "setting": "72 h", "measurement": "IC50", "value": "21.4 µM"}
{"Compound": "C/C(=N\\O)c1ccc(-c2ccc(OC(F)(F)F)cc2)c(Cl)c1O", "cell line": "NCI-H1299", "assay": "cell growth or viability, MTT", "setting": "30 µM, 48 h", "measurement": "viability", "value": "106%"}
{"Compound": "Cc1cc(Nc2ccc(C(=O)N/N=C/c3ccccc3)cc2)c2cccc(O)c2n1", "cell line": "SMMC-7721", "assay": "cell growth or viability, MTT", "setting": "20 µM", "measurement": "inhibition", "value": "28.5%"}
{"Compound": "O=C(/C=C(O)/C=C/c1ccc[nH]1)/C=C/c1c[nH]c2ccccc12", "cell line": "CHO-K1", "assay": "cell growth or viability, MTT", "setting": "72 h", "measurement": "IC50", "value": "11 µM"}
{"Compound": "N#CSCCOc1ccccc1Oc1ccccc1", "cell line": "Vero", "assay": "cell growth or viability", "setting": "72 h", "measurement": "CC50", "value": "> 20 µM"}
{"Compound": "C/C(=N\\O)c1ccc(-c2cccc(O)c2)c(Cl)c1O", "cell line": "NCI-H1299", "assay": "cell growth or viability, MTT", "setting": "30 µM, 48 h", "measurement": "viability", "value": "22%"}
{"Compound": "Clc1ccccc1-c1nc2ccccc2[nH]1", "cell line": "human Rhabdomyosarcoma cell", "assay": "cell growth or viability, MTT", "setting": "48 h", "measurement": "IC50", "value": "42.4 µM"}
{"Compound": "C/C(=N\\O)c1ccc(-c2ccc(C(F)(F)F)cc2)c(Cl)c1O", "cell line": "NCI-H1299", "assay": "cell growth or viability, MTT", "setting": "30 µM, 48 h", "measurement": "viability", "value": "89%"}
{"Compound": "COc1cc(/C=C/c2cc(/C=C/c3cccnc3)[nH]n2)ccc1O", "cell line": "CHO-K1", "assay": "cell growth or viability, MTT", "setting": "72 h", "measurement": "IC50", "value": "13.2 µM"}
{"Compound": "C[C@@H](Oc1cc(-c2cnn(C3CCNCC3)c2)cnc1N)c1c(Cl)ccc(F)c1Cl", "cell line": "NCI-H3122", "assay": "cell growth or viability, MTT", "setting": "0.008 µg/mL, 72 h", "measurement": "inhibition", "value": "18.1%"}
